pIC50: −log10 of the molar value.
What was measured:
[1] = Binding affinity to biotinylated mouse CD22-human IgG1 chimeric protein expressed in mouse J558LST6 cells by flow cytometry; assay type: cell-based
In short: (§1)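 IC50 from inhibition of CD22-Fc binding to alpha2,6-sialic acid on ST6GalI-transfected J558L mouse myeloma cells (J558LST6), incubated with CD22-Fc plus varied sialoside concentrations. Detection with Alexa Fluor 647-streptavidin, 30 min on ice, then flow cytometry. % binding = (A−B)/(C−B)×100 using MFI: A, sialoside sample; B, parent J558L; C, untreated J558LST6. IC50 taken as 50% binding inhibition; means of ≥3 independent determinations.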

B-cell receptor CD22 = target: T1, B-cell receptor CD22 (Homo sapiens, UniProt P20273); test: Binding affinity to biotinylated human CD22-human IgG1 chimeric protein expressed in mouse J558LST6 cells by flow cytometry; assay type: cell-based; in short: as §1
T1 sequence (P20273 whole entry): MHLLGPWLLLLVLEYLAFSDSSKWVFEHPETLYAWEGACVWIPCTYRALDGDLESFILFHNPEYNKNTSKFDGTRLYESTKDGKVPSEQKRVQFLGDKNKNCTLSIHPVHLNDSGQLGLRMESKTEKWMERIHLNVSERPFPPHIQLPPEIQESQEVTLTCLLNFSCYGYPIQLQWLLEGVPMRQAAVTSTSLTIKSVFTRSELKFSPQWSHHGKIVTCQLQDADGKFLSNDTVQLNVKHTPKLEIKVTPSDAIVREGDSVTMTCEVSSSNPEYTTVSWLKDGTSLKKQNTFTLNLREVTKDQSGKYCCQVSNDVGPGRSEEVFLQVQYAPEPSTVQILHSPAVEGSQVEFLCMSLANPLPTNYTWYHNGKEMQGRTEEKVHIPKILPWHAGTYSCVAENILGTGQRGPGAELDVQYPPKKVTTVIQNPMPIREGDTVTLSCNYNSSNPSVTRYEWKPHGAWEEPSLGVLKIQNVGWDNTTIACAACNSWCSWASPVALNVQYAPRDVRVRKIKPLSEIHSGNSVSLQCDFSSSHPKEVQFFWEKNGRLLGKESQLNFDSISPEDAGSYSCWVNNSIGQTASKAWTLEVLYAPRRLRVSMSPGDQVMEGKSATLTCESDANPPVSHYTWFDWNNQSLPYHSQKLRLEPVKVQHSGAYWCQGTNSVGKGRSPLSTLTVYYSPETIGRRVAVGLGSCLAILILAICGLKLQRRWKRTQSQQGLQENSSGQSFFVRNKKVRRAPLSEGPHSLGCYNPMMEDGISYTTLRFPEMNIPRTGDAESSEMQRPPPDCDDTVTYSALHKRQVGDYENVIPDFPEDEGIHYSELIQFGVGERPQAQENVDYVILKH

C[Si](C)(C)CCO[C@@H]1O[C@H](CO[C@]2(C(=O)O)C[C@H](O)[C@@H](NC(=O)CO)[C@H]([C@H](O)[C@H](O)CO)O2)[C@H](O)[C@H](O)[C@H]1O
pIC50 [1]: 3.08
pIC50 (B-cell receptor CD22): 3.26

COc1ccc(O[C@@H]2O[C@H](CO[C@]3(C(=O)O)C[C@H](O)[C@@H](NC(=O)CO)[C@H]([C@H](O)[C@H](O)CNC(=O)c4ccccc4)O3)[C@H](O)[C@H](O)[C@H]2O)cc1
pIC50 [1]: 3.94
pIC50 (B-cell receptor CD22): 3.90

COc1ccc(O[C@@H]2O[C@H](CO[C@]3(C(=O)O)C[C@H](O)[C@@H](NC(=O)CO)[C@H]([C@H](O)[C@H](O)CO)O3)[C@H](O)[C@H](O)[C@H]2O)cc1
pIC50 [1]: 3.30
pIC50 (B-cell receptor CD22): 3.83

COc1ccc(O[C@@H]2O[C@H](CO[C@]3(C(=O)O)C[C@H](O)[C@@H](NC(=O)CO)[C@H]([C@H](O)[C@H](O)CN)O3)[C@H](O)[C@H](O)[C@H]2O)cc1
pIC50 [1]: 4.03
pIC50 (B-cell receptor CD22): 4.07

Source: ChEMBL document CHEMBL1142516, “Design, synthesis, and structure-affinity relationships of novel series of sialosides as CD22-specific inhibitors” (J Med Chem, 2008)
